{
  "source": "paper PMC9728588",
  "about": "(Chemical Science, 2022)",
  "key": {"CD47": {"target": "CD47 (Homo sapiens, UniProt Q08722)", "sequence (Q08722 19-323, species assumed)": "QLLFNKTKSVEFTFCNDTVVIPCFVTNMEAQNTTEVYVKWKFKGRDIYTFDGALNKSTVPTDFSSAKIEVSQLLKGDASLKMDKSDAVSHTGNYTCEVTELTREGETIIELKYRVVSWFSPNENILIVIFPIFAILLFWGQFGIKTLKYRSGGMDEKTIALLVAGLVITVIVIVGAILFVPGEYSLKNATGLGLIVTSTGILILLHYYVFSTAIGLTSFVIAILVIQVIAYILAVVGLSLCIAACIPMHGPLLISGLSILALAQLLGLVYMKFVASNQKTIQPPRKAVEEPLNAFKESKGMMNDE", "experiment": "SPRi analysis of the binding between RT and CD47"}, "red blood cells": {"system": "red blood cells", "experiment": "Hemolysis assay", "assay_type": "cell-based, mouse", "details": "2% (v/v) RBC in PBS, 37 °C, 1 h; absorbance 540 nm; water / PBS controls", "how_it_was_run": "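Red cells were exposed to the test peptide across a concentration range, and separately to peptide–quantum dot co-assemblies (peptide fixed at 1 mg mL−1, QD level varied). Supernatants were scanned by UV-vis spectroscopy to derive hemolysis rates. Means ± s.d., n = 3; one-way ANOVA with Tukey post hoc test.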"}},
  "note": "Ends that are not written are not given here.",
  "data": [
    {"sequence": "HFEYWEERHKKLVFF [RT]", "values": [
      {"measurement": "Kd", "setting": "CD47", "value": 318, "unit": "nM"},
      {"measurement": "hemolytic effect", "setting": "red blood cells", "value": "almost no hemolytic effect"}
    ]}
  ]
}
